Values after ≈ are worked out from the molar mass of the structure shown. Active and inactive are the calls of the source. The calls are words filed in the database; no cut-off is given here.
What was measured:
[1] = Selectivity ratio of IC50 for human BJeH-LT cells to IC50 for human BJeLR cells; assay type: ADME, cell-based; details: BJeH-LT cells versus BJeLR cells, read-out: Ratio IC50
[2] = Cytotoxicity against human BJeH-LT cells after 48 hrs by alamar blue assay; assay type: cell-based
How it was run: (§1)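 Cells grown in DMEM/M199 with heat-inactivated FBS at 37°C, 5% CO2, ≤20 passages. Compounds in DMSO diluted into medium, then 2-fold serial dilutions in medium; 1000 cells/well treated for 48 h. Viability read by adding Alamar Blue (50% in growth medium), incubating 16 h, then fluorescence at 544 excitation/590 emission; concentration-response curves generated.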

[3] = Cytotoxicity against human BJeLR cells expressing HRAS G12V mutant after 48 hrs by alamar blue assay; assay type: functional, cell-based
How it was run: (§2)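 BJ fibroblast lines: BJeLR (hTERT, SV40 large and small T, HRASV12) and DRD (hTERT, SV40 small T, dominant-negative p53, cyclin D1, mutant CDK4, HRASV12), grown in DMEM/M199/heat-inactivated FBS for ≤20 passages. Compounds were taken from DMSO into medium as 2-fold serial dilutions. 1000 cells/well were exposed for 48 h at 37°C, 5% CO2. Alamar Blue was added for 16 h, then fluorescence read at excitation 544, emission 590.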

BJeLR = test: Cytotoxicity against human BJeLR cells up to 20 ug/ml after 48 hrs by alamar blue assay; assay type: functional, cell-based; how it was run: as §1
BJeH-LT = test: Cytotoxicity against human BJeH-LT cells up to 20 ug/ml after 48 hrs by alamar blue assay; assay type: functional, cell-based; how it was run: as §1
[4] = Cytotoxicity against human BJeH cells after 48 hrs by alamar blue assay; assay type: cell-based
[5] = Drug degradation in PBS assessed as racemisation after 48 hrs by HPLC/MS analysis; assay type: physicochemical; details: buffer
BJ = test: Cytotoxicity against human BJ cells expressing HRAS G12V mutant with alternative oncogenic constructs after 48 hrs by alamar blue assay; assay type: functional, cell-based; how it was run: as §2
[6] = Aqueous solubility of the compound; assay type: physicochemical
[7] = Drug degradation in PBS/DMSO assessed as GSH-adduct formation after 1 hr in the presence of GSH and triethylamine; assay type: physicochemical; details: buffer
[8] = (§3) Selectivity ratio of IC50 for human BJeH cells to IC50 for human BJeLR cells; assay type: ADME, cell-based; details: BJeH cells versus BJeLR cells, read-out: Ratio IC50
[9] = as §3; assay type: ADME, cell-based; details: BJeH cells versus BJeLR cells, read-out: Ratio IC50; remark: listed apart in the source
MEF = test: Cytotoxicity against MEF expressing K-rasG12D after 48 hrs by CellTiter-Glo assay; assay type: functional, cell-based; details: Mus musculus

Work on COc1cccc(N(C(=O)CCl)C(C(=O)NCCc2ccccc2)c2cccs2)c1 (racemic) yielded a selectivity ratio [1] of 14, an IC50 [2] of 2400 nM and an IC50 [3] of 170 nM.
Work on COc1ccc(N(C(=O)CCl)C(C(=O)NCCc2ccccc2)c2cccs2)cc1 (racemic) yielded a selectivity ratio [1] of 7.8, an IC50 [2] of 1700 nM and an IC50 [3] of 220 nM.
Compound COc1ccc(N(C(=O)CCl)C(C(=O)NCCc2ccccc2)C(C)C)cc1Cl (racemic) has a selectivity ratio [1] of 1.5, an IC50 [2] of 1300 nM and an IC50 [3] of 895 nM.
COC(=O)c1ccc(C2c3[nH]c4ccccc4c3C[C@@H](C(=O)OC)N2C(=O)CCl)cc1 (stereo partly specified) showed a selectivity ratio [1] of 8 and an IC50 [3] of 100 nM.
Work on Cc1onc(C(=O)N2CCN(C(c3ccc(F)cc3)c3ccc(F)cc3)CC2)c1[N+](=O)[O-] yielded a selectivity ratio [1] of 4.1, an IC50 [2] of 757 nM and an IC50 [3] of 183 nM.
With CCC(=O)N1CCN(C(=O)c2noc(C)c2[N+](=O)[O-])CC1 the inhibition (BJeLR) was “inactive” and the inhibition (BJeH-LT) was “inactive”.
With Cc1onc(C(=O)NCCNC(c2ccccc2)c2ccccc2)c1[N+](=O)[O-] the inhibition (BJeH-LT) was “inactive” and the IC50 [3] was 21600 nM.
For Cc1onc(C(=O)N2CCN(Cc3ccccc3)CC2)c1[N+](=O)[O-], the inhibition (BJeLR) was “inactive” and the inhibition (BJeH-LT) was “inactive”.
Compound O=C(NCCc1ccccc1)C(c1cccs1)N(C(=O)CCl)c1cccc(Cl)c1 (racemic) has a selectivity ratio [1] of 2.1, an IC50 [2] of 331 nM and an IC50 [3] of 156 nM.
For Cc1onc(C(=O)N2CCN(C(c3ccccc3)c3ccc(Cl)cc3)CC2)c1[N+](=O)[O-] (racemic), the selectivity ratio [1] was 4, the IC50 [2] was 510 nM and the IC50 [3] was 129 nM.
In the case of Cc1ccc(C(=O)N2CCN(C(c3ccccc3)c3ccccc3)CC2)c([N+](=O)[O-])c1, the inhibition (BJeLR) is reported as “inactive” and the inhibition (BJeH-LT) is reported as “inactive”.
Compound O=C(c1cc([N+](=O)[O-])ccn1)N1CCN(C(c2ccccc2)c2ccccc2)CC1 has a selectivity ratio [1] of 1.33, an IC50 [2] of 49700 nM and an IC50 [3] of 37300 nM.
Work on COc1ccc(N(C(=O)CCl)C(C)(C)C(=O)NCCc2ccccc2)cc1Cl yielded a selectivity ratio [1] of 2.2, an IC50 [2] of 127 nM and an IC50 [3] of 58 nM.
In the case of COc1ccc(N(C(=O)CCl)C(C(=O)NCCc2ccccc2)C2CCCCC2)cc1Cl (racemic), the selectivity ratio [1] is reported as 2.3, the IC50 [2] is reported as 1180 nM and the IC50 [3] is reported as 505 nM.
For COc1ccc(N(C(=O)CCl)C(C(=O)NCCc2ccccc2)c2cccs2)cc1Cl (racemic), the IC50 [4] was 2400 nM, the Drug degradation [5] was “Not Active” and the IC50 (BJ) was 34 nM. The IC50 [2] was 578 nM, the solubility ([6]; aqueous, read-out: solubility) was 16 µM (≈ 7.64 µg/mL) and the Drug degradation [7] was “Active”. It also gave an IC50 [3] of 25 nM.
For O=C(c1ccc([N+](=O)[O-])o1)N1CCN(C(c2ccccc2)c2ccccc2)CC1, the IC50 [2] was 18900 nM and the inhibition (BJeLR) was “inactive”.
With Cc1onc(C(=O)N2CCN(C(c3ccc(Cl)cc3)c3ccc(Cl)cc3)CC2)c1[N+](=O)[O-] the IC50 [4] was 628 nM, the selectivity ratio [1] was 3.9 and the selectivity ratio [8] was 4. It also gave a selectivity ratio [9] of 4, an IC50 (BJ) of 107 nM and an IC50 [2] of 272 nM. The IC50 [3] was 71 nM.
In the case of Cc1onc(C(=O)NCc2ccc(F)cc2)c1[N+](=O)[O-], the inhibition (BJeLR) is reported as “inactive” and the inhibition (BJeH-LT) is reported as “inactive”.
With Cn1cc([N+](=O)[O-])c(C(=O)N2CCN(C(c3ccccc3)c3ccccc3)CC2)n1 the inhibition (BJeLR) was “inactive” and the inhibition (BJeH-LT) was “inactive”.
With COc1ccc(N(C(=O)CCl)C(C(=O)NCn2nnc3ccccc32)c2cccs2)cc1Cl (racemic) the IC50 [2] was 242 nM and the IC50 [3] was 102 nM.
C[C@H](CN1CCCC1)C(=O)c1ccc(C(F)(F)F)cc1 [LANPERISONE] showed an IC50 (MEF) of 4000 nM.
In the case of Cc1onc(C(=O)N2CCN(C(c3ccccc3)c3ccccc3)CC2)c1[N+](=O)[O-], the selectivity ratio [1] is reported as 4.8, the IC50 [2] is reported as 4970 nM and the IC50 [3] is reported as 1030 nM.
COc1ccc(C(c2ccc(OC)cc2)N2CCN(C(=O)c3noc(C)c3[N+](=O)[O-])CC2)cc1 gave a selectivity ratio [1] of 3.4, an IC50 [2] of 5320 nM and an IC50 [3] of 1570 nM.
In the case of Cn1ncc([N+](=O)[O-])c1C(=O)N1CCN(C(c2ccccc2)c2ccccc2)CC1, the inhibition (BJeLR) is reported as “inactive” and the inhibition (BJeH-LT) is reported as “inactive”.
For Cc1onc(C(=O)N2CCN(C(c3ccncc3)c3ccncc3)CC2)c1[N+](=O)[O-], the inhibition (BJeLR) was “inactive”, the solubility ([6]; buffer) was > 500 µM and the inhibition (BJeH-LT) was “inactive”.
Work on Cc1onc(C(=O)N2CCCN(C(c3ccccc3)c3ccccc3)CC2)c1[N+](=O)[O-] yielded a selectivity ratio [1] of 3.6, an IC50 [2] of 2790 nM and an IC50 [3] of 773 nM.
With Cc1onc(C(=O)N2CCN(C(c3ccccn3)c3ccccn3)CC2)c1[N+](=O)[O-] the inhibition (BJeLR) was “inactive”, the solubility ([6]; buffer) was > 500 µM and the inhibition (BJeH-LT) was “inactive”.
In the case of Cc1onc(C(=O)N2CCOCC2)c1[N+](=O)[O-], the inhibition (BJeLR) is reported as “inactive” and the inhibition (BJeH-LT) is reported as “inactive”.
Work on COc1ccc(N(C(=O)CCl)C(C(=O)NCCc2ccccc2)c2ccc(Cl)s2)cc1Cl (racemic) yielded a selectivity ratio [1] of 2.2, an IC50 [2] of 133 nM and an IC50 [3] of 61 nM.
For COc1ccc(N(C(=O)CCl)C(C(=O)NCS(=O)(=O)c2ccc(C)cc2)c2cccs2)cc1Cl (racemic), the IC50 [2] was 208 nM, the solubility ([6]; aqueous, read-out: solubility) was < 1 µM and the IC50 [3] was 89 nM.
For COc1ccc(N(C(=O)CCl)C(C(=O)NCCc2ccccc2)c2nc(C)cs2)cc1Cl (racemic), the selectivity ratio [1] was 2.4, the IC50 [2] was 19800 nM and the IC50 [3] was 8260 nM.
Work on COc1ccc(N(CC(=O)NCCc2ccccc2)C(=O)CCl)cc1Cl yielded a selectivity ratio [1] of 2.3, an IC50 [2] of 531 nM and an IC50 [3] of 231 nM.
Work on COc1ccc(N(C(=O)CCl)C(C(=O)NC2CCCCC2)c2cccs2)cc1Cl (racemic) yielded a selectivity ratio [1] of 2.4, an IC50 [2] of 270 nM and an IC50 [3] of 113 nM.
With O=C(c1n[nH]cc1[N+](=O)[O-])N1CCN(C(c2ccccc2)c2ccccc2)CC1 the inhibition (BJeLR) was “inactive” and the inhibition (BJeH-LT) was “inactive”.
In the case of COc1ccccc1N1CCN(C(=O)c2noc(C)c2[N+](=O)[O-])CC1, the inhibition (BJeLR) is reported as “inactive” and the inhibition (BJeH-LT) is reported as “inactive”.
With COc1ccc(N(C(=O)CCl)C(C(=O)NCc2ccccc2)c2cccs2)cc1Cl (racemic) the selectivity ratio [1] was 2.4, the IC50 [2] was 179 nM and the IC50 [3] was 75 nM.

From ChEMBL document CHEMBL1949667, “Development of small-molecule probes that selectively kill cells induced to express mutant RAS” (Bioorg Med Chem Lett, 2012)
